ChEMBL document CHEMBL1926651, “Design, synthesis, antiviral and cytostatic evaluation of novel isoxazolidine nucleotide analogues with a 1,2,3-triazole linker” (Eur J Med Chem, 2012)
Activity calls are given as the source filed them.

Legend:
Punta Toro virus = assay: Antiviral activity against Punta Toro virus infected in african green monkey Vero cells assessed as inhibition of viral plaque formation at 250 uM; type: functional, organism-based
Human alphaherpesvirus 1 [1] = assay: Antiviral activity against Herpes simplex virus 1 KOS infected in human HEL cells assessed as inhibition of viral plaque formation at 250 uM; type: functional, organism-based
In short: (§1)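 Confluent host cell monolayers were inoculated with 100 CCID50 of virus in the presence of test compound at serial dilutions (250, 50, 10, … μM). Viral cytopathicity was scored once it reached completion in untreated virus-infected controls.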

Human respirovirus 3 = assay: Antiviral activity against Parainfluenza-3 virus infected in african green monkey Vero cells assessed as inhibition of viral plaque formation at 250 uM; type: functional, organism-based; in short: as §1
Human alphaherpesvirus 3 [2] = assay: Antiviral activity against thymidine kinase-positive Varicella Zoster virus Oka infected in human HEL cells assessed as inhibition of viral plaque formation at 250 uM; type: functional, cell-based; conditions: strain Oka vaccine
Human betaherpesvirus 5 [3] = assay: Antiviral activity against Human cytomegalovirus AD169 infected in human HEL cells assessed as inhibition of viral plaque formation at 250 uM; type: functional, organism-based
Human betaherpesvirus 5 [4] = assay: Antiviral activity against Human cytomegalovirus Davis infected in human HEL cells assessed as inhibition of viral plaque formation at 250 uM; type: functional, organism-based
[5] = system: Mammalian orthoreovirus 1; assay: Antiviral activity against Reovirus-1 infected in african green monkey Vero cells assessed as inhibition of viral plaque formation at 250 uM; type: functional, organism-based; in short: as §1
Felid alphaherpesvirus 1 = assay: Antiviral activity against Felid herpesvirus 1 infected in CrFK cells assessed as inhibition of viral plaque formation at 250 uM; type: functional, organism-based; in short: as §1
[6] = system: Human immunodeficiency virus 2; assay: Antiviral activity against Human immunodeficiency virus 2 infected in human CEM cells assessed as inhibition of virus-induced giant cell formation after 4 days by microscopic analysis; type: functional, organism-based; conditions: CCRF-CEM
In short: (§2)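 CEM cells at about 3 × 10⁵ cells/cm³ were infected with 100 CCID50/mL of HIV-1(IIIB) or HIV-2(ROD), then seeded into wells holding test compound dilutions. After 4 days at 37 °C, virus-induced giant cell formation was scored microscopically.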

Coxsackievirus B4 [7] = assay: Antiviral activity against Coxsackievirus B4 infected in african green monkey Vero cells assessed as inhibition of viral plaque formation at 250 uM; type: functional, organism-based; in short: as §1
Human alphaherpesvirus 2 = assay: Antiviral activity against Herpes simplex virus 2 G infected in human HEL cells assessed as inhibition of viral plaque formation at 250 uM; type: functional, organism-based; conditions: strain G
[8] = system: Respiratory syncytial virus; assay: Antiviral activity against Respiratory syncytial virus infected in human HeLa cells assessed as inhibition of viral plaque formation at 250 uM; type: functional, organism-based; in short: as §1
Human alphaherpesvirus 3 [9] = assay: Antiviral activity against thymidine kinase-deficient Varicella Zoster virus 07/1 infected in human HEL cells assessed as inhibition of viral plaque formation at 250 uM; type: functional, organism-based
Human alphaherpesvirus 1 [10] = assay: Antiviral activity against thymidine kinase-deficient acv-resistant Herpes simplex virus 1 KOS infected in human HEL cells assessed as inhibition of viral plaque formation at 250 uM; type: functional, organism-based
Feline coronavirus = assay: Antiviral activity against Feline coronavirus infected in CrFK cells assessed as inhibition of viral plaque formation at 250 uM; type: functional, organism-based; in short: as §1
[11] = system: Vesicular stomatitis virus; assay: Antiviral activity against Vesicular stomatitis virus infected in human Hela cells assessed as inhibition of viral plaque formation at 250 uM; type: functional, organism-based
[12] = system: Human immunodeficiency virus 1; assay: Antiviral activity against Human immunodeficiency virus 1 infected in human CEM cells assessed as inhibition of virus-induced giant cell formation after 4 days by microscopic analysis; type: functional, organism-based; conditions: CCRF-CEM; in short: as §2
Coxsackievirus B4 [13] = assay: Antiviral activity against Coxsackievirus B4 infected in human HeLa cells assessed as inhibition of viral plaque formation at 250 uM; type: functional, organism-based; in short: as §1
Sindbis virus = assay: Antiviral activity against Sindbis virus infected in african green monkey Vero cells assessed as inhibition of viral plaque formation at 250 uM; type: functional, organism-based; in short: as §1
Vaccinia virus = assay: Antiviral activity against Vaccinia virus infected in human HEL cells assessed as inhibition of viral plaque formation at 250 uM; type: functional, organism-based; conditions: Orthopoxvirus vaccinia; in short: as §1
[14] = system: Vesicular stomatitis virus; assay: Antiviral activity against Vesicular stomatitis virus infected in human HEL cells assessed as inhibition of viral plaque formation at 250 uM; type: functional, organism-based; in short: as §1

Measured: Activity

Nc1nc2c(ncn2COCCO)c(=O)[nH]1
inactive: Punta Toro virus | Human alphaherpesvirus 1 [1] | Human respirovirus 3 | Human alphaherpesvirus 3 [2] | Human betaherpesvirus 5 [3] | Human betaherpesvirus 5 [4] | [5] | Felid alphaherpesvirus 1 | [6] | Coxsackievirus B4 [7] | Human alphaherpesvirus 2 | [8] | Human alphaherpesvirus 3 [9] | Human alphaherpesvirus 1 [10] | Feline coronavirus | [11] | [12] | Coxsackievirus B4 [13] | Sindbis virus | Vaccinia virus | [14]

Nc1nc2c(ncn2COC(CO)CO)c(=O)[nH]1
inactive: Punta Toro virus | Human alphaherpesvirus 1 [1] | Human respirovirus 3 | Human alphaherpesvirus 3 [2] | Human betaherpesvirus 5 [3] | Human betaherpesvirus 5 [4] | [5] | Felid alphaherpesvirus 1 | [6] | Coxsackievirus B4 [7] | Human alphaherpesvirus 2 | [8] | Human alphaherpesvirus 3 [9] | Human alphaherpesvirus 1 [10] | Feline coronavirus | [11] | [12] | Coxsackievirus B4 [13] | Sindbis virus | Vaccinia virus | [14]

Nc1ncnc2c1ncn2C[C@H](O)CO
inactive: Punta Toro virus | Human alphaherpesvirus 1 [1] | Human respirovirus 3 | Human alphaherpesvirus 3 [2] | Human betaherpesvirus 5 [3] | Human betaherpesvirus 5 [4] | [5] | Felid alphaherpesvirus 1 | [6] | Coxsackievirus B4 [7] | Human alphaherpesvirus 2 | [8] | Human alphaherpesvirus 3 [9] | Human alphaherpesvirus 1 [10] | Feline coronavirus | [11] | [12] | Coxsackievirus B4 [13] | Sindbis virus | Vaccinia virus | [14]

O=c1[nH]c(=O)n([C@H]2C[C@H](O)[C@@H](CO)O2)cc1/C=C/Br
inactive: Punta Toro virus | Human alphaherpesvirus 1 [1] | Human respirovirus 3 | Human alphaherpesvirus 3 [2] | Human betaherpesvirus 5 [3] | Human betaherpesvirus 5 [4] | [5] | Felid alphaherpesvirus 1 | [6] | Coxsackievirus B4 [7] | Human alphaherpesvirus 2 | [8] | Human alphaherpesvirus 3 [9] | Human alphaherpesvirus 1 [10] | Feline coronavirus | [11] | [12] | Coxsackievirus B4 [13] | Sindbis virus | Vaccinia virus | [14]
